Sampled rows, rich in hits. Any-hit rate of the full collection: about 2.1%.
Runt-CBFb FRET – Runt domain-CBFb interaction inhibition | 220,000 tested, 0.46% active | AID 1496 | Cerulean-Runt/Venus-CBFb FRET ratio 530/480, 1 h | inhibition, % at 20 µM;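 active = inhibition over about 50% at 20 µM in the single-dose screen, limit read from the data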;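 also: 0% = DMSO wells and 100% = excess unlabeled CBFb competitor control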
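System: Cerulean-labeled Runt domain protein | Quantity: 100 nM of each labeled protein | Schedule: 1 h compound exposure, room temperature | Detection: Fluorescence energy transfer, 422 nm excitation, 530/480 nm emission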
TNF necrop inh – inhibitors of TNF-alpha induced necroptosis in Jurkat FADD-/- cells; 220,000 tested, 0.068% active; Jurkat FADD-/- TNF necroptosis rescue, ATP luminescence, 24 h; 0 = TNF only, 100 = no-TNF cells; activation (protection from cell death), % at 10 µM;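 active = activation, meaning protection from cell death, of at least 50% relative to plate controls; inactive = activation below 50%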;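 also: necroptosis triggered by 40 ng/mL TNF-alpha added together with compound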
Hck-Nef inh – human Hck-Nef kinase inhibition | inhibition, % at 20 µM | Recombinant Hck-YEEI plus Nef, Z-Lyte FRET kinase assay | P08631 | 220,000 tested, 0.68% active | AID 463187;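 active = Hck-Nef kinase inhibition above about 50%, limit read from the data; inactive = inhibition below that limit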;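 also: 0% = DMSO with Hck plus Nef and 100% = Hck alone without Nef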
Target sequence (P08631 whole entry, looked up): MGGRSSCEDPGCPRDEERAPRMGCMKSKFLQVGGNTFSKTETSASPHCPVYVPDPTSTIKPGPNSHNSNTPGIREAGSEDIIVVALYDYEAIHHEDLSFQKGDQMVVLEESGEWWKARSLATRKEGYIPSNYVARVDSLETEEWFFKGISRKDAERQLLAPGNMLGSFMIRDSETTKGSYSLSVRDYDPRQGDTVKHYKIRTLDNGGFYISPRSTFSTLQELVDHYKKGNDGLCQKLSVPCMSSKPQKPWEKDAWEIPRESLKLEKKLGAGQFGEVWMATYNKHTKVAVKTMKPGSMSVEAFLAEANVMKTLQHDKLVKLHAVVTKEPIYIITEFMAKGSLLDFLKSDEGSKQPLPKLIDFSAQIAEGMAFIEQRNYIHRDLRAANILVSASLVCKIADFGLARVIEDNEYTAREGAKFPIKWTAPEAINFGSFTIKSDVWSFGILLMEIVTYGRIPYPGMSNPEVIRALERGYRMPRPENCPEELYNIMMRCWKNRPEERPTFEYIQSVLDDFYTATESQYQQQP
zVAD death inh – blocks zVAD induced death of L929 cells; AID 1377; 220,000 tested, 0.38% active; viability rescue, % at 10 µM; L929 zVAD necroptosis rescue, ATP luminescence, 24 h; with zVAD 60 µM;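 active = activation, scaled between plate controls, above about 75%, limit read from the data; inactive = activation under that limit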;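 also: 0% = zVAD with DMSO and 100% = DMSO alone without zVAD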
RanGTP-Imp inh – inhibitors of RanGTP-importin-beta interaction, primary screen, biochemical, FRET, CFP-Ran, YFP-importin-beta, homogeneous. AID 2216. inhibition, % (concentration not given with the values). 300,000 tested, 1.1% active. cell-free CFP-Ran/YFP-importin-beta FRET ratio;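 active = more than half of the replicate wells show a fall in the fluorescence ratio signal beyond about 16%, limit read from the data, passing the limit was not always enough; inconclusive = exactly half of the replicate wells pass the set limit; inactive = fewer than half of replicates pass the limit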;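 also: 0% = DMSO wells and 100% = Ran loaded with GDP instead of GTP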
Runt-SMMHC FRET – inhibitors of human RUNX1 Runt domain binding to CBFb-SMMHC | inhibition, % at 20 µM | Q01196+Q13951 | 220,000 tested, 0.74% active | Cerulean-Runt/Venus-CBFb-SMMHC FRET ratio 530/480, 1 h;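 active = mean inhibition across duplicate retests at 20 µM reaching about 50%, limit read from the data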;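 also: 0% = DMSO wells and 100% = wells with excess untagged CBFb-SMMHC; inhibitors lower the FRET ratio by blocking Runt binding to CBFb-SMMHC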
Active calls of the source: *; ? = inconclusive; · = no result shown.

SMILES	Runt-CBFb FRET	TNF necrop inh	Hck-Nef inh	zVAD death inh	RanGTP-Imp inh	Runt-SMMHC FRET
CCn1cc(Br)c(C(=O)Nc2nccs2)n1	-1	0	-8	7	4	3
CCCCCCNC(=O)c1cn(CC)c2cc(N3CCN(C)CC3)c(F)cc2c1=O	·	·	·	·	0	·
COc1cc(NS(=O)(=O)c2ccc(N/C=C\C(=O)c3ccc(OC)c(OC)c3)cc2)nc(OC)n1	38	1	45	1	1	83*
COc1ccccc1C1/C(=C(/O)c2ccccc2)C(=O)C(=O)N1CCO (stereo unspecified)	-2	1	1	0	3	-1
Cc1ccc2[nH]c3c(c2c1)CN(C(=O)CN1CCN(C(=O)c2ccco2)CC1)CC3	-46	5	-23	4	-43	-33
CCc1c(C)sc(NC(=O)c2cccs2)c1C#N	-2	0	5	2	1	-10
Cc1ccc(Cn2cccc(-c3nc4ccccc4s3)c2=O)cc1	50	-1	123*	0	?	134*
CCN1CCc2c(sc(NC(=O)c3ccc(S(=O)(=O)N4CCOCC4)cc3)c2C(=O)OC)C1	-1	0	4	0	3	14
COc1ccccc1CNC(=O)CN1C(=O)c2cccc(N)c2C1=O	·	·	·	·	27*	·
CC1(C)CC(=O)C=C(Nc2cccc(F)c2)C1	·	·	·	·	28*	·
COC(=O)C1=CN(Cc2cccs2)C=C(C(=O)OC)C1c1cccc(OC)c1OC	93*	1	7	0	71*	41
O=C(COC(=O)c1cccc(O)c1)Nc1ccc(OC(F)F)cc1	-1	0	-8	1	-6	-2
Oc1ccc(Br)cc1/C=N/n1c(-c2ccccc2)n[nH]c1=S	·	·	·	·	18*	·
CCOCCCn1c(C)nc2c[n+](CC(=O)c3ccc4ccccc4c3)cc(Br)c21	0	0	20	1	6	0
Cc1ccc(/C=N/Nc2ccc3ccccc3n2)o1	-3	4	29	1	·	-1
CC(=O)Nc1ccc(OCC[n+]2cccc(C(N)=O)c2)cc1	0	0	6	1	-1	-3
Cc1nc(-c2nc(-c3c(C(=O)NNC(=O)c4ccc(Cl)cc4)noc3C)cs2)cs1	0	4	13	0	17*	-3
Cc1ccc2nc3c(cc(C(=O)NCCN4CCOCC4)c(=N)n3CCCN3CCOCC3)c(=O)n2c1	·	·	·	·	143*	·
O=C1c2ccsc2SCCN1Cc1ccccc1	1	70*	3	1	-3	1
O=c1[nH]c2ccsc2c(=O)n1CCO	2	0	16	0	1	-1
CCc1nn2c(=O)cc(COc3ccc(/C=C4\C(=N)N5N=C(C)SC5=NC4=O)cc3)nc2s1	·	2	75*	7	-1	-6
COc1cc2c(cc1OC)C1(Nc3c-2c(Cc2ccccc2)nn3-c2ccccc2)C(=O)Nc2ccccc21 (stereo unspecified)	2	-4	4	1	24*	-3
CCOc1ccc(NC(=S)Nc2ccc3nsnc3c2)cc1	15	0	0	1	-1	-35
c1ccc(N2CCN(c3nc4ccccc4n4nnnc34)CC2)cc1	15	1	1	10	44*	31
CCN(CC)Cc1c(O)ccc2cc(-c3nc4ccccc4n3C)c(=O)oc12	·	·	·	·	132*	·
SMILES	Runt-CBFb FRET	TNF necrop inh	Hck-Nef inh	zVAD death inh	RanGTP-Imp inh	Runt-SMMHC FRET
CCOC(=O)c1cnc(/N=C/N(C)C)s1	2	0	18	-1	6	-3
CN1CCCC1CCNc1ccc2sc3ccccc3c(=O)c2c1 (stereo unspecified)	·	·	·	·	-193	·
CN(Cc1ccccc1F)Cc1cc(=O)oc2cc(O)c(Cl)cc12	·	·	·	·	67*	·
Clc1cccc(/C=N/Nc2nnc(Cl)c3ccccc23)c1	-2	-4	-1	0	34*	3
CN=C(C)/C(C(=O)OC)=C(/O)c1ccc(Cl)cc1Cl	1	1	7	1	-1	2
O=C(NCc1ccco1)c1ccc2nc3sc4c(c3c(=O)n2c1)CCCC4	63*	-4	11	0	62*	63*
O=c1c2cn[nH]c2[nH]c(=S)n1-c1cccc(Cl)c1	1	0	1	·	5	4
COCCCNC(=S)NCCCNc1nc2cc(C)cc(C)c2cc1C#N	20	-2	24	1	-9	66*
Nc1ncc(-c2ccccc2)c(-c2ccc(O)cc2O)n1	·	·	·	·	10	·
COc1ccc(CSC2=CS(=O)(=O)c3ccccc3N2)cc1	-1	2	3	0	2	0
CCN1CCc2c(sc(NC(=O)c3ccc(S(=O)(=O)N(CC)c4ccccc4)cc3)c2C(N)=O)C1	·	·	·	·	72*	·
O=C(O)c1ccccc1C(=O)Nc1nccs1	0	-3	1	0	-2	1
Cc1ccc(CC2SC(=O)NC2=O)cc1Cl (stereo unspecified)	4	20	-12	84*	-2	1
Cc1cc(NC(=O)C2COc3ccccc3O2)no1 (stereo unspecified)	2	90*	-5	48	-1	6
CCc1cc(=O)oc2c(CN3CCN(C)CC3)c(O)ccc12	·	·	·	·	4	·
Oc1c(/C=N/c2ccccn2)sc2ccccc12	10	-18	-1	0	23*	16
Cc1ccc(S(=O)(=O)c2cc3c(=O)n4ccccc4nc3n(Cc3ccco3)c2=N)cc1	19	-3	27	-1	104*	·
CSc1nc(-c2ccccc2)nc(N2CCN(C)CC2)c1C(C)=O	-3	-4	0	1	70*	7
CCCN(CCC)c1nc2ccccc2nc1C(C#N)C(=O)OCCOC (stereo unspecified)	12	-9	0	0	37*	4
Cc1ccc(CNC(=O)Cn2ccc3cc(S(=O)(=O)N4CCCCCC4)ccc32)cc1	·	·	·	·	0	·
N=c1c(C(=O)NCCN2CCOCC2)cc2c(=O)n3ccccc3nc2n1CCCN1CCOCC1	·	·	·	·	145*	·
CCOC(=O)Cc1csc(NC(=O)COc2cc(C)cc(C)c2)n1	-4	1	17	0	8	1
